Test results reported in ChEMBL document CHEMBL1152565, “Furo[3',2':3,4]naphtho[1,2-d]imidazole derivatives as potential inhibitors of inflammatory factors in sepsis” (Bioorg Med Chem, 2009).
Calls of active or inactive are those of the source. The calls are words filed in the database; no cut-off is given here.

What was measured:
[1] = tested on: RAW264.7; test: Inhibition of LPS-induced nitric oxide accumulation in mouse RAW264.7 cells; type: functional, cell-based
Outline: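 RAW 264.7 macrophages grown in DMEM with 5% FBS at 37 °C, 5% CO2, and stimulated with LPS. Nitrite accumulated in medium read with Griess reagent (sulfanilamide/N-(1-naphthyl)ethylenediamine in phosphoric acid, 5 min) at OD550 against sodium nitrite standard in culture medium. IC50 as means ± SE of at least three experiments.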

[2] = Antiinflammatory activity against Sprague-Dawley rat neutrophils assessed as inhibition of fMLP/cytochalasin B-induced lysozyme release; type: functional, cell-based; conditions: Neutrophil
Outline: (§1)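 Rat (Sprague-Dawley) peripheral blood neutrophils incubated with test compound 5 min at 37 °C, then stimulated with fMLP (0.3 μM)/cytochalasin B (5 μg/ml) for 45 min. β-Glucuronidase and lysozyme measured in supernatant. Compound stocks in DMSO; final DMSO <0.5% (v/v). Means ± SE of at least three separate experiments.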

[3] = Antiinflammatory activity against Sprague-Dawley rat neutrophils assessed as inhibition of fMLP/cytochalasin B-induced beta-glucuronidase release; type: functional, cell-based; conditions: Neutrophil; outline: as §1
[4] = tested on: Neutrophil; test: Inhibition of fMLP-induced superoxide generation in Sprague-Dawley rat neutrophils; type: functional, cell-based
Outline: (§2)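 Sprague-Dawley rat peripheral blood neutrophils preincubated with compound 5 min at 37 °C, then stimulated 30 min with fMLP (0.3 μM)/CB (5 μg/mL) or PMA (3 nM) in presence of cytochrome c. Superoxide quantified as superoxide dismutase-inhibitable cytochrome c reduction. Final DMSO <0.5% (v/v). IC50 as means ± SE, at least three separate experiments.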

[5] = organism: Rattus norvegicus; test: Inhibition of PMA-induced superoxide generation in Sprague-Dawley rat neutrophils; type: functional; conditions: Neutrophil; outline: as §2
[6] = tested on: RAW264.7; test: Cytotoxicity against mouse RAW264.7 cells up to 10 uM after 24 hrs by methylene blue assay; type: cell-based; conditions: raw264.7, 24 h
Outline: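 RAW 264.7 cells seeded at 2×10^5 cells/well, given LPS plus various compound concentrations for 24 h. Stained with 1% methylene blue for 40 min, washed, dye released with 1% sarcosyl for 4 h, absorbance read at 570 nm. LPS-treated cells without compound set as 100% survival.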

[7] = tested on: RAW264.7; test: Inhibition of LPS-induced iNOS protein expression in mouse RAW264.7 cells after 2 hrs by Western blot; type: functional, cell-based
Outline: (§3)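 RAW 264.7 cells (5×10^5 cells/well) pretreated with compound 2 h, then stimulated with LPS 0.1 μg/mL for 24 h. Lysed in RIPA buffer, protein measured by Bradford, 15 μg run on 8% SDS–PAGE and immunoblotted for iNOS with ECL detection. Bands quantified densitometrically relative to β-actin.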

[8] = tested on: RAW264.7; test: Inhibition of LPS-induced iNOS protein expression in mouse RAW264.7 cells at 5 uM after 2 hrs by Western blot; type: functional, cell-based; outline: as §3
[9] = tested on: Rattus norvegicus; test: Inhibition of iNOS mRNA expressing in cecal ligation and puncture Sprague-Dawley rat model at 10 mg/kg, ip treated 1 hr before surgery measured after 24 hrs of surgery by PCR amplification; type: functional; conditions: route intraperitoneal
Outline: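 Sprague-Dawley rats aged 6–8 weeks, 3–4 per group, given compound or hydrocortisone 10 mg/kg by intraperitoneal injection 1 h before cecal ligation and puncture. Resuscitated with 1 mL normal saline after surgery; sham animals handled identically. Lung tissue collected 24 h post-surgery; iNOS mRNA band intensities normalized to GAPDH.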

[10] = tested on: Rattus norvegicus; test: Inhibition of sepsis-induced PGE2 production in cecal ligation and puncture Sprague-Dawley rat model serum at 10 mg/kg, ip treated 1 hr before surgery measured after 24 hrs of surgery by ELISA; type: functional; conditions: route intraperitoneal
Outline: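 Sprague-Dawley rats aged 6–8 weeks (3–4 per group) pretreated intraperitoneally with 10 mg/kg compound or hydrocortisone 1 h before cecal ligation and puncture, saline-resuscitated after. Blood taken from portal vein 24 h post-surgery, centrifuged 3000 rpm 20 min, serum stored at -70 °C. PGE2 measured by ELISA; average of three independent studies.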

SMILES	IC50 [1] [µM]	IC50 [2] [µM]	IC50 [3] [µM]	IC50 [4] [µM]	IC50 [5] [µM]	Activity [6]	inhibition [7]	inhibition [8]	inhibition in vivo at 10 mg/kg [9] [%]	inhibition in vivo at 10 mg/kg [10] [%]
CC(=N)NCc1cccc(CN)c1 [1400W]	2.7									
O=[N+]([O-])c1ccc(-c2nc3c4ccccc4c4occc4c3[nH]2)o1	1.5	> 30	> 30	> 30	> 30	Non-toxic	Dose-dependent effect			
c1ccc(-c2nc3c4ccccc4c4occc4c3[nH]2)cc1	> 10	16.3	11.4	> 30	> 30					
O=[N+]([O-])c1ccc(-c2nc3c4ccccc4c4occc4c3[nH]2)cc1	> 10	> 10	> 10	> 30	> 30					
c1coc(-c2nc3c4ccccc4c4occc4c3[nH]2)c1	11.9	19.5	11.3	> 30	> 30	Non-toxic	Dose-dependent effect			
O=Cc1ccc(-c2nc3c4ccccc4c4occc4c3[nH]2)cc1	> 10	7.4	5	> 30	> 30					
c1ccc2c(c1)c1nc[nH]c1c1ccoc21	> 30	> 30	> 30	> 30	> 30					
O=[N+]([O-])c1ccc(/C=C/c2nc3c4ccccc4c4occc4c3[nH]2)o1	1.3	> 30	> 30	> 30	> 30	Non-toxic	Dose-dependent effect	Active	30	150
c1ccc2c(c1)[I+]c1ccccc1-2 [DIPHENYLENEIODONIUM CHLORIDE]				5.2	4.3					
CN1CCN(CCCN2c3ccccc3Sc3ccc(C(F)(F)F)cc32)CC1 [TRIFLUOPERAZINE]		11.9	12.5							
